Reference: ChEMBL document CHEMBL3769381 (J Med Chem, 2016)
The source made the active and inactive calls. The calls are words filed in the database; no cut-off is given here.

What was measured:
[1] = biological target: T1, Adenosine receptor A1 (Homo sapiens) (UniProt P30542); test: Agonist activity at human Adenosine A1 receptor expressed in yeast cells coexpressed with chimeric GPA1/Galphai1 at 100 uM after 16 hrs by beta galactosidase reporter gene assay; type: cell-based
T1 sequence (whole entry): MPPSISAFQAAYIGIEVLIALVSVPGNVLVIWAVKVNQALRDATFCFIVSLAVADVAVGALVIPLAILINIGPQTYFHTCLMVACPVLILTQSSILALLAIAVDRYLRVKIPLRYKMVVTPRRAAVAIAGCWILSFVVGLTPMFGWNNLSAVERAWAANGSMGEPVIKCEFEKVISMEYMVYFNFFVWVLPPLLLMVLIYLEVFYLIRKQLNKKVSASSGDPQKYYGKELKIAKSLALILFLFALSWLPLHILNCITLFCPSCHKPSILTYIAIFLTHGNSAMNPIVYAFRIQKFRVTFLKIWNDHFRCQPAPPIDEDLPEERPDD
How it was run: (§1)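 Human receptor expressed from GAPDH promoter (p426-GPD) in Δfar1 FUS1-lacZ yeast with Gpa1p(1-467) carrying the 5 C-terminal Gα residues. Cells are grown overnight in SD-URA at 30°C, diluted 1:10 and grown 8 h. They are set to OD600 0.02 and given compound at 1% v/v DMSO for 16 h at 30°C. A2A strain is grown in SD-URA-HIS, with 5 mM 3-amino-triazole in treatment media. Read-out: ONPG, (OD430−OD620)/OD620.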

[2] = biological target: T1, Adenosine receptor A1 (Homo sapiens)
[3] = biological target: T2, Adenosine receptor A2a (Homo sapiens, UniProt P29274); test: Agonist activity at human Adenosine A2A receptor expressed in yeast cells coexpressed with chimeric GPA1/Galphas at 100 uM after 16 hrs by beta-galactosidase reporter gene assay; type: cell-based; how it was run: as §1
[4] = biological target: T3, Adenosine receptor A2b (Homo sapiens) (UniProt P29275); test: Binding affinity to human Adenosine A2B receptor expressed in yeast cells coexpressed with GPA1/Galphas; type: cell-based
T3 sequence (whole entry): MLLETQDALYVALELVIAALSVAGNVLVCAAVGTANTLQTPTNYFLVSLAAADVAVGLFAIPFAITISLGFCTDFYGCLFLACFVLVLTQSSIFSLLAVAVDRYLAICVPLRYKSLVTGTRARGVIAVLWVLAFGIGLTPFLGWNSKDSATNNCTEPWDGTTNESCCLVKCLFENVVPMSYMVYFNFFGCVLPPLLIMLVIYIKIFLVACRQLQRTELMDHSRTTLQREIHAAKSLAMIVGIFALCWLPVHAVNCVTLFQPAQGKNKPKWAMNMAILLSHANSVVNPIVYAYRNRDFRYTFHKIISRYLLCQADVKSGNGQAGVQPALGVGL
How it was run: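 pKA is derived by non-linear regression of the operational model of agonism applied to 16 h yeast FUS1-lacZ concentration-response data, with A2BR coupled to the GPA1/Gαs chimera.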

[5] = biological target: T3, Adenosine receptor A2b (Homo sapiens); test: Agonist activity at human Adenosine A2B receptor expressed in yeast cells coexpressed with chimeric GPA1/Galphas at 100 µM after 16 hrs by beta-galactosidase reporter gene assay; type: cell-based
How it was run: (§2)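 Yeast (Δfar1, FUS1-lacZ) express A2BR from the GAPDH promoter alongside Gpa1p/Gαs chimera. The OD600 is 0.02 and compound is added in 1% v/v DMSO for 16 h at 30°C. β-Galactosidase is read with ONPG at OD430, normalised as (OD430−OD620)/OD620. […] Three-parameter logistic fit gives EC50 and Emax. Data are from 5-8 independent experiments.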

[6] = biological target: T2, Adenosine receptor A2a
[7] = biological target: T3, Adenosine receptor A2b (Homo sapiens); test: Agonist activity at human Adenosine A2B receptor expressed in yeast cells coexpressed with chimeric GPA1/Galphas after 16 hrs by beta-galactosidase reporter gene assay relative to NECA; type: cell-based; how it was run: as §2
[8] = biological target: T4, Adenosine receptor A3 (Homo sapiens) (UniProt P0DMS8); test: Agonist activity at human Adenosine A3 receptor transfected in CHO-K1 cells assessed as inhibition of forskolin-stimulated cAMP production after 30 mins by multimode microplate reader analysis relative to total forskolin; type: functional, cell-based; set-up: concentration or dose not given beside the values
T4 sequence (whole entry): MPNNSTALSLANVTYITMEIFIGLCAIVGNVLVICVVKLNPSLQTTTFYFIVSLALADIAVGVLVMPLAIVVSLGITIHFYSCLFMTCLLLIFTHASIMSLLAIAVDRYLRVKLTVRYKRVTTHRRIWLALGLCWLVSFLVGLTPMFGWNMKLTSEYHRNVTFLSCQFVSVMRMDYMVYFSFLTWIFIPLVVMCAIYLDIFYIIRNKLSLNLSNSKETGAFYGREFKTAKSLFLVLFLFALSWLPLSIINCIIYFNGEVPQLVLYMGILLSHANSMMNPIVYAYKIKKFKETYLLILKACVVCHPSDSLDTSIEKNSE
How it was run: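 CHO-K1 cells are transiently transfected with receptor (2 µg DNA, FuGene 6) and harvested at 48 h. Cells are resuspended in PBS with 0.1% BSA and 25 µM rolipram, at 2500 cells/well. They are co-incubated with 10 µM forskolin and ligand (10 pM to 1 µM) for 30 min at room temperature. cAMP is measured by LANCE kit. Data are expressed as % of the 10 µM forskolin response.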

[9] = biological target: T2, Adenosine receptor A2a; test: Agonist activity at human Adenosine A2A receptor expressed in yeast cells coexpressed with chimeric GPA1/Galphas after 16 hrs by beta-galactosidase reporter gene assay; type: cell-based
[10] = biological target: T4, Adenosine receptor A3 (Homo sapiens); test: (§3) Agonist activity at human Adenosine A3 receptor transfected in CHO-K1 cells assessed as inhibition of forskolin-stimulated cAMP production after 30 mins by multimode microplate reader analysis; type: functional, cell-based
How it was run: (§4)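 CHO-K1 cells are transiently transfected with receptor (2 µg DNA, FuGene 6) and harvested at 48 h. They are co-incubated with 10 µM forskolin and ligand (10 pM to 1 µM) for 30 min at room temperature. cAMP is measured by LANCE kit. Data are expressed as % of the 10 µM forskolin response.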

[11] = biological target: T3, Adenosine receptor A2b (Homo sapiens); test: (§5) Agonist activity at human Adenosine A2B receptor expressed in yeast cells coexpressed with chimeric GPA1/Galphas after 16 hrs by beta-galactosidase reporter gene assay; type: cell-based
How it was run: (§6)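 Yeast (Δfar1, FUS1-lacZ) express A2BR from the GAPDH promoter alongside Gpa1p/Gαs chimera. The OD600 is 0.02 and compound is added in 1% v/v DMSO for 16 h at 30°C. β-Galactosidase is read with ONPG at OD430, normalised as (OD430−OD620)/OD620. Three-parameter logistic fit gives EC50 and Emax. Data are from 5-8 independent experiments.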

[12] = biological target: T5, Adenosine receptor A1 (Homo sapiens, UniProt P30542); test: Agonist activity at human Adenosine A1 receptor expressed in yeast cells coexpressed with chimeric GPA1/Galphai1 after 16 hrs by beta galactosidase reporter gene assay; type: cell-based
T5 sequence (P30542 whole entry): T1 sequence (whole entry)

[13] = biological target: T5, Adenosine receptor A1; test: Agonist activity at human Adenosine A1 receptor transfected in CHO-K1 cells assessed as inhibition of forskolin-stimulated cAMP production after 30 mins by multimode microplate reader analysis; type: functional, cell-based
[14] = biological target: T1, Adenosine receptor A1 (Homo sapiens); remark: listed apart in the source
[15] = biological target: T2, Adenosine receptor A2a; remark: listed apart in the source
[16] = biological target: T3, Adenosine receptor A2b (Homo sapiens)
[17] = biological target: T6, Adenosine receptor A3 (Homo sapiens, UniProt P0DMS8); test: as §3; type: functional, cell-based; how it was run: as §4
T6 sequence (P0DMS8 whole entry): T4 sequence (whole entry)

[18] = biological target: T7, Adenosine receptor A2b (Homo sapiens, UniProt P29275); test: as §5; type: cell-based; how it was run: as §6
T7 sequence (P29275 whole entry): T3 sequence (whole entry)

T2 sequence (P29274 whole entry): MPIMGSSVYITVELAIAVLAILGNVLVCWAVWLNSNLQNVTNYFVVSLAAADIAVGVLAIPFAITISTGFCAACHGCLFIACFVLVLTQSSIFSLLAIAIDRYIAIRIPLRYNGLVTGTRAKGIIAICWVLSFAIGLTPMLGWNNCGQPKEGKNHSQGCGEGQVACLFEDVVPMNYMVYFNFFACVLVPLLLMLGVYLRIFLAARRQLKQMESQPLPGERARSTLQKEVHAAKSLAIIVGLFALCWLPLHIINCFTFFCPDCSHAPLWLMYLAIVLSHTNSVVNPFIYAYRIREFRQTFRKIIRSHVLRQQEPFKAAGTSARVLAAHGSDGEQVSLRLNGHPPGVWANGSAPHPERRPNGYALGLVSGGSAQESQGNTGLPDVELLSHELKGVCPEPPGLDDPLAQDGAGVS

SMILES | Activity [1] | pKA [2] | Activity [3] | pKA [4] | Activity [5] | pKA [6] | Emax [7] | Activity [8] | pEC50 [9] | pIC50 [10] | pEC50 [11] | EC50 [12] [µM] | IC50 [13] [µM] | log(activity) [14] | log(activity) [15] | log(activity) [16] | IC50 [17] [µM] | EC50 [9] [µM] | EC50 [18] [µM]
CN1[C@@H]2CCC[C@H]1C[C@@H](Nc1ncnc3c1ncn3[C@@H]1O[C@H](CSc3ccccc3F)[C@@H](O)[C@H]1O)C2 | inactive | inactive | inactive | inactive | inactive | inactive | – | – | – | – | – | – | – | – | – | – | – | – | –
OC[C@H]1O[C@@H](n2cnc3c(N[C@@H]4CCC[C@H]4OCc4ccccc4)ncnc32)[C@H](O)[C@@H]1O | – | 4.9 | – | inactive | – | inactive | inactive | inactive | – | – | – | – | – | – | – | – | – | – | –
CCNC(=O)[C@H]1O[C@@H](n2cnc3c(N)ncnc32)[C@H](O)[C@@H]1O | – | 4.4 | – | 4.2 | – | – | – | -44.1% | – | – | – | – | – | – | – | – | – | – | –
CCNC(=O)[C@H]1O[C@@H](n2cnc3c(NC4C5CC6CC(C5)CC4C6)ncnc32)[C@H](O)[C@@H]1O (stereo not given in full) | – | 2.4 | – | inactive | – | inactive | inactive | inactive | inactive | inactive | inactive | 15.8 | 0.000398 | 2.4 | – | – | – | – | –
CCNC(=O)[C@H]1O[C@@H](n2cnc3c(N)nc(NCCc4ccc(CCC(=O)O)cc4)nc32)[C@H](O)[C@@H]1O | – | 2.1 | – | 3.4 | – | – | 59.1% | – | – | – | – | – | – | – | – | – | – | – | –
OC[C@H]1O[C@@H](n2cnc3c(NC4CCCC4)nc(Cl)nc32)[C@H](O)[C@@H]1O | – | – | – | 4.4 | – | 4.7 | 30.6% | -46.6% | – | – | – | – | – | 0.6 | -0.1 | 3.5 | – | – | –
O[C@@H]1[C@H](O)[C@@H](CSc2ccccc2F)O[C@H]1n1cnc2c(NC34CC5CC(CC(C5)C3)C4)ncnc21 | inactive | inactive | – | inactive | inactive | – | – | – | – | – | – | – | – | – | – | – | – | – | –
Nc1ncnc2c1ncn2[C@@H]1O[C@H](CO)[C@@H](O)[C@H]1O | – | – | – | 3.8 | – | – | 70.4% | – | – | – | – | – | – | – | – | – | – | – | –
CCNC(=O)[C@H]1O[C@@H](n2cnc3c(N4[C@@H]5CCC[C@H]4C[C@H](N)C5)ncnc32)[C@H](O)[C@@H]1O | inactive | inactive | inactive | inactive | inactive | inactive | – | – | – | – | – | – | – | – | – | – | – | – | –
CCNC(=O)[C@H]1O[C@@H](n2cnc3c(NC45CC6CC(CC(O)(C6)C4)C5)ncnc32)[C@H](O)[C@@H]1O | – | 3.5 | – | inactive | – | inactive | inactive | -32.7% | inactive | – | inactive | 100 | 0.0372 | 1 | – | – | 0.0794 | – | –
CCNC(=O)[C@H]1O[C@@H](n2cnc3c(N[C@@H]4CCC[C@H]4O)ncnc32)[C@H](O)[C@@H]1O | – | 4.8 | – | 4.2 | – | 4.6 | 49.2% | -37.9% | – | – | – | 0.316 | 0.00617 | 1.6 | 0.3 | -0.2 | 0.00229 | 5.75 | 331
OC[C@H]1O[C@@H](n2cnc3c(NC45CC6CC(CC(C6)C4)C5)ncnc32)[C@H](O)[C@@H]1O | – | 3 | – | inactive | – | inactive | inactive | inactive | inactive | inactive | inactive | 15.8 | 0.0191 | 1.8 | – | – | – | – | –
CN1[C@@H]2CCC[C@H]1C[C@@H](Nc1ncnc3c1ncn3[C@@H]1O[C@H](CO)[C@@H](O)[C@H]1O)C2 | – | inactive | inactive | inactive | inactive | inactive | – | – | – | – | – | – | – | – | – | – | – | – | –
OC[C@H]1O[C@@H](n2cnc3c(N[C@@H]4CCC[C@H]4O)ncnc32)[C@H](O)[C@@H]1O | – | 5.5 | – | inactive | – | inactive | inactive | -35.1% | inactive | – | inactive | 0.631 | 0.00437 | 0.7 | – | – | 0.0275 | – | –
CCNC(=O)[C@H]1O[C@@H](n2cnc3c(N4[C@@H]5CCC[C@H]4C[C@H](N(C)C)C5)ncnc32)[C@H](O)[C@@H]1O | inactive | inactive | inactive | inactive | inactive | inactive | – | – | – | – | – | – | – | – | – | – | – | – | –
CCNC(=O)[C@H]1O[C@@H](n2cnc3c(NC45CC6CC(CC(C6)C4)C5)ncnc32)[C@H](O)[C@@H]1O | – | 4.2 | – | inactive | – | inactive | inactive | inactive | inactive | inactive | inactive | 3.98 | 0.00288 | 1.2 | – | – | – | – | –
CCNC(=O)[C@H]1O[C@@H](n2cnc3c(N[C@H]4C[C@H]5CCC[C@@H](C4)N5C)ncnc32)[C@H](O)[C@@H]1O | – | inactive | inactive | inactive | inactive | inactive | – | – | – | – | – | – | – | – | – | – | – | – | –
